Screening results as filed in PubChem BioAssay.
Measles CPE: protection of cells from measles virus | Measles virus-infected cells, CPE protection, absorbance | protection (pct of control), % at 4 µM | 140,000 compounds, 1.5% hits | AID 841; in the data active = protection mostly above about 24%, no sharp cut-off; inactive = mostly below about 26%
BB579 growth dn: yeast BB579 growth reduction in restrictive medium. S. cerevisiae BB579 growth, OD615, 48 h. inhibition, % at 10 µM. 140,000 compounds, 0.51% hits. AID 804;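 active = inhibition above a set limit, 3 SD over the mean compound inhibition, cut at about 44% in these data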
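Test system: DeaD yeast strain BB579 / Buffer or medium: restrictive glucose-based CSMM-D medium / Doses: single 10 µM dose / Schedule: 4 h cell preincubation, 48 h compound exposure, 30 °C humidified / Technique: culture absorbance at 615 nm / Controls: amphotericin B positive control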
Yeast life ext: extends the lifespan of yeast. inhibition of the nicotinamide effect, % at 10 µM. AID 775. 130,000 compounds, 0.68% hits. S. cerevisiae growth with nicotinamide, OD615; deaD strain in restrictive glucose medium;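 active = inhibition above a set limit, placed 3 SD over the median of all compounds, cut at about 26% in these data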;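 also: 0% = nicotinamide-treated wells and 100% = cells grown without nicotinamide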
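Measured by: optical density (absorbance) at 615 nm; System: modified budding yeast, DeaD strain; Medium: restrictive CSMM-D dextrose medium; Timing: 4 h preincubation then 48 h treatment at 30 °C.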
RAM inhibit: yeast RAM network inhibition; S. cerevisiae dse1pr::URA3 reporter, 5-FOA growth OD615, 2 d; analog-sensitive cbk1-as2 kinase mutant strain; inhibition, % at 50 µM; 190,000 compounds, 1.8% hits; AID 868;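 active = inhibition above a set limit, 3 SD over mean compound inhibition, cut at about 8.4% in these data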;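 also: 0% = DMSO-only wells with no growth and 100% = 10 µM 1-NA-PP1 full growth; inhibition rescues growth on 5-FOA so higher OD means more RAM inhibition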
sdo1 growth: sdo1-depleted yeast growth rescue; 140,000 compounds, 0.21% hits; z-score at 10 µM; S. cerevisiae sdo1-depleted JHY4D growth rescue, OD600 30 h; hits give high values; pdr5 snq2 efflux-pump mutant strain;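 active = z-score above 3 at both the 24 hr and the 30 hr optical density reads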;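 also: z-score against mean and SD of all compound wells on the same plate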
RAM efflux-def: RAM network inhibition, efflux-deficient strain; 1,200 tested, under 10 active; S. cerevisiae efflux-deficient reporter strain, 5-FOA growth OD615, 2 days; max inhibition, %; shares compounds with RAM inhibit; call rule not given here;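 also: plate controls were vehicle for no effect and reference inhibitor for full effect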
An asterisk follows results filed as active; · = not tested or not shown. A selection: hits, their analogues and other compounds. The true share with any hit is near 3.8%.

SMILES	Measles CPE	BB579 growth dn	Yeast life ext	RAM inhibit	sdo1 growth	RAM efflux-def
COc1ccc(OC)c(-c2csc(NC(=O)CSc3ccccc3)n2)c1	5	-26	1	11*	-0.7	4
CNC(=O)NC(=O)COC(=O)c1ccccc1OCc1ccccc1	·	·	·	2	·	·
O=C(Cc1c(Sc2ccccc2)c2ccccc2n1Cc1ccccc1)NCCO	2	2	1	1	-0.88	·
O=C(/C(=N/N=C/c1ccc(O)c(O)c1O)c1ccccc1)c1ccccc1	23	95*	-11	17*	-0.58	1
CON/C=C(\C=Nc1ccc(Cl)cc1Cl)c1ncc(C(F)(F)F)cc1Cl	10	-64	-4	13*	-0.67	3
CCOC(=O)Cc1csc(NC(=O)NC2(C(F)(F)F)Oc3ccccc3O2)n1	30	-29	-2	14*	0.26	1
O=C(OCc1ccccc1)c1cccc(-c2nnc(-c3ccccc3)o2)c1	19	-22	1	12*	0.09	2
COc1ccc(C(C)=O)cc1COc1ccccc1[N+](=O)[O-]	·	·	·	5	·	·
COc1cc(C(=O)CCN2CCC(c3ccccc3)C2)cc(OC)c1OC (stereo not given)	22	-3	4	0	0.11	·
CC(C)=Cc1oc2ccc([N+](=O)[O-])cc2c1N1CC(C)OC(C)C1 (stereo not given)	·	·	·	6	·	·
CC(C)[C@H](NS(=O)(=O)c1ccccc1)C(=O)OCC(=O)Nc1ccccc1Sc1ccccc1	14	-24	11	15*	-0.99	6
CCSc1nnc(NC(=O)C(C)Sc2nc3ccccc3[nH]2)s1 (stereo not given)	13	25	8	-1	0.25	·
Cc1ccccc1-c1nnn(CC(=O)Nc2ccc3c(c2)OCCO3)n1	·	·	·	12*	·	4
CC(=O)Nc1nc(-c2ccc(Br)s2)cs1	9	-75	-8	2	-0.35	·
C/C(=N\NC(=O)CSCc1ccccc1Br)c1cccc([N+](=O)[O-])c1	9	-28	-1	5	-0.44	·
COc1ccc(/C=C/C(=O)OCc2csc(-c3ccccc3)n2)cc1OC	21	-49	0	16*	-0.54	2
CCOc1cc(C(=O)NCC(C)CN(C)C)cc(OCC)c1OCC (stereo not given)	13	-8	-7	0	0.35	·
Cc1cc(O)c(/C=N/OCc2ccc(Cl)cc2Cl)c(=O)o1	·	·	·	1	·	·
Cn1nc(C(F)(F)F)c(/C=N/OC(=O)c2ccccc2Cl)c1SCc1ccc(Cl)cc1	19	-36	-5	16*	-1.2	3
CC(C)(/C=N/NC(=O)CSCc1ccc(Cl)cc1)CCC#N	·	·	·	1	·	·
COCCCNc1nc(SCc2ccccc2)nc2sc3c(c12)CCC3	8	-32	-18	16*	1.3	6
COC(=O)c1sccc1NC(=O)c1cc(OC)cc(OC)c1	6	-12	·	4	-1.4	·
O=C(OCC#CCSc1nnc(-c2ccc(Br)cc2)o1)c1cccs1	4	-24	8	16*	-1.6	14
COc1ccc(-c2cn3cccnc3n2)cc1NS(=O)(=O)c1ccccc1	·	·	·	3	·	·
CCn1c(=S)sc2c(=O)n(-c3ccccc3)c(SC)nc21	33	-36	6	3	-1.2	·
SMILES	Measles CPE	BB579 growth dn	Yeast life ext	RAM inhibit	sdo1 growth	RAM efflux-def
Cc1cc(NC(=S)N(CCCN2CCOCC2)Cc2ccco2)ccc1Cl	4	-7	-2	0	0.03	·
Cc1c(C(=O)N2CCc3ccccc3C2)oc2ccc(S(=O)(=O)N3CC(C)CC(C)C3)cc12 (stereo not given)	7	-41	5	12*	0.64	10
COC(=O)c1cc2c(ccn2-c2ccc(F)cc2)n1Cc1cccc(OC)c1	5	-27	5	13*	-0.26	8
COc1cc(Cl)ccc1NC(=O)COc1ccccc1C(=O)NN	·	·	·	0	·	·
COc1ccc(-c2nnc(SCC(=O)NCc3ccco3)o2)cc1	15	-6	-9	-1	-0.12	·
COC(=O)CSc1nc(-c2ccccc2)nc2ccc(F)cc12	10	-30	-1	5	-0.12	·
COc1cc(C(=O)O)nc2ccc([N+](=O)[O-])cc12	·	·	·	1	·	·
CNC(=S)N(CCc1ccc(OC)c(OC)c1)Cc1cc2c(C)cc(C)cc2[nH]c1=O	12	-6	-2	16*	-0.36	2
CCOc1ccc(-n2c(C)c(C(C)=O)c(C(C)=O)c2C)cc1	8	-23	·	4	-0.43	·
O=C(CSc1nc(-c2ccccc2)cs1)Nc1ccccc1[N+](=O)[O-]	9	-31	4	13*	-1.2	3
C/C(=N\Nc1nc2ccccc2[nH]1)c1ccc(N2CCOCC2)cc1	·	·	·	0	·	·
O=C(NCC1COc2ccccc2O1)C1CCN(S(=O)(=O)c2cccc3nsnc23)CC1 (stereo not given)	3	-14	-22	4	0.14	·
O=C(O)c1cccc(COc2ccccc2Cl)c1	14	-60	-6	0	0.26	·
O=C(Nc1ccccc1)C1=C[C@H](c2csc3ccccc23)C[C@H](OCc2ccc(CO)cc2)O1	·	·	·	5	·	·
CCOC(=O)c1nnn(-c2nonc2N)c1-c1ccc(F)cc1	·	·	·	0	·	·
CCOC(=O)c1sc(NC(=O)/C=C/c2cnn(CC)c2C)c(C(=O)OCC)c1C	4	-18	0	12*	-1.7	3
CCOC(=O)C(C(=O)OCC)C(C[N+](=O)[O-])c1ccccc1 (stereo not given)	·	·	·	2	·	·
Cc1ccc(OCc2nnc(SCC(=O)Nc3ccc4c(c3)OCCO4)n2Cc2ccco2)cc1	5	-35	-5	12*	-1.8	1
CCSc1ccc(-c2nn(-c3ccccc3)cc2/C=C(/C#N)C(=O)NCCCOC)cc1	4	-10	10	17*	-1.2	5
CCCCCOc1ccc(C(=O)OCC(=O)Nc2cc(C)c(C)cc2[N+](=O)[O-])cc1	8	-34	6	12*	0.28	6
CC1CN(c2nc3ccccn3c(=O)c2C=O)CC(C)O1 (stereo not given)	·	·	·	0	·	·
COc1ccccc1NS(=O)(=O)c1ccc2oc(SCc3ccc(F)cc3)nc2c1	4	-45	9	14*	-0.88	3
CN1/C(=C\C=C2/C(=O)Oc3ccccc3C2=O)C(C)(C)c2ccccc21	10	-28	3	21*	-1.1	10
Cc1[nH]c2ccccc2c1/C=N/Nc1ccc([N+](=O)[O-])cc1S(=O)(=O)Nc1ccc(Cl)cc1	6	-47	-2	14*	0.55	4
